CAL PDZ FP-1: inhibitors of human CAL PDZ peptide binding; purified CAL PDZ, TMR-peptide fluorescence polarization, 1 h; inhibition, % at 20 µM; 330,000 tested, 0.02% active; AID 504414;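 active = highest replicate inhibition of at least 40%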;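 also: plate controls were DMSO neutral control wells for no effect and unlabeled competitor peptide control wells for full effect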
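System: tagged CAL PDZ domain. Schedule: 1 h room-temperature incubation prior to read. Signal: fluorescence polarization (mP). Measure: percent inhibition from loss of millipolarization.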
Keap1 Nrf2 FP: disrupts human Keap1 binding to Nrf2 peptide; Q14145; Keap1 Kelch-Nrf2 peptide fluorescence polarization, 1536-well; inhibition, % at 9.4 µM; 340,000 tested, 0.15% active; AID 504523; in the data active = inhibition above about 12%;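 also: human Keap1 Kelch domain with fluorescein labeled Nrf2 9mer peptide probe; 0% = neutral control wells and 100% = peptide positive control; higher means more block of Keap1 binding to Nrf2 peptide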
LANA DNA inh: inhibitors of KSHV LANA C-terminal domain DNA binding. MBP-C-LANA/FAM-LBS DNA binding, fluorescence polarization. inhibition, % at 9 µM. 340,000 tested, 0.078% active. AID 504423;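 active = highest replicate inhibition at or above 60% at 9 µM, even if other replicates fall short; inactive = all replicates below 60% inhibition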;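 also: 0% = neutral control wells and 100% = 4 µM acridine orange control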
LANA-H2A inh: blocks KSHV LANA binding to histone H2A/H2B | Q9QR71 | cell-free LANA-H2A/H2B peptide, fluorescence polarization | inhibition, % (concentration not given with the values) | 320,000 tested, 0.6% active; in the data active = inhibition mostly above about 10%, no sharp cut-off; inactive = mostly below about 6.7%
CaV13 FRET inh: Disruptors of the CACNA1D IQ motif to Ca2+-dependent inactivation inhibitor domain association, primary screening, Förster resonance energy transfer in intact living …. HEK cells, CFP/YFP FRET ICDI-IQ, plate reader, 10 min; percent FRET-ratio fall versus neutral wells. inhibition, % at 12.3 µM. 340,000 tested, 0.098% active. AID 743397;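 active = mean replicate inhibition of at least 30% and at least 1% of replicates passing that level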;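 also: 0% = median of the neutral control wells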
CAL PDZ FP-2: CAL PDZ (human) peptide binding inhibition | Q9HD26 | purified CAL PDZ, TMR-peptide fluorescence polarization, 1 h | inhibition, % at 24.9 µM | 300,000 tested, 0.92% active;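 active = mean inhibition of at least 30% with at least half of replicates also reaching 30%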;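 also: 0% = DMSO neutral control and 100% = excess unlabeled competitor peptide PRC23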
* = called active by the depositor; · = no result given; + = active, no number; ! = repeats disagree. Rows were chosen to be rich in hits. Some 1.5% of all compounds tested hit in one or more screens of this group.

SMILES	CAL PDZ FP-1	Keap1 Nrf2 FP	LANA DNA inh	LANA-H2A inh	CaV13 FRET inh	CAL PDZ FP-2
CCn1c(O)c(/C=C2\C=Nc3ccccc32)sc1=O	-1	-5	0	14*	-2	-2
COc1ccc(CCNC(=O)CSc2cn(Cc3cccc(C)c3)c3ccccc23)cc1OC	0	1	0	1	49*	·
Cn1c(SCC(=O)c2ccccc2)nc2cccnc21	·	-9	-2	98*	1	-1
COC(=O)c1cc2ccsc2n1Cc1cccc(F)c1	0	-2	-1	1	-5	79*
Cc1ccc(OCCCCn2ccnc2C)c(C)c1	7	1	5	-3	-6	79*
O=C(Oc1coc(CSc2ncccn2)cc1=O)c1ccccc1[N+](=O)[O-]	0	-2	0	4	-6	82*
COc1cccc(Cl)c1NC(=O)N1CCN(c2cc(C)nc3ccccc23)CC1	-4	-6	3	-3	-3	·
COc1ccc(NC(=O)NC2(C(=O)N3CCN(C)CC3)CCCCC2)cc1	10	0	-1	-3	-3	61*
C=CCC1Cc2c(Br)cccc2C(CC=C)N1 (centres undefined)	-2	-3	-2	1	2	·
CCOC(=O)c1ccc(NC(=O)CCc2nnc3ccc(N4CCCC4)nn23)cc1	-4	0	0	2	-7	-1
COc1ccc(CCNC(=O)c2ccc(CS(=O)(=O)c3ccc(C)cc3)o2)cc1OC	-1	2	1	0	-4	-4
COc1ccccc1NC(=O)Nc1ccnn1Cc1cccs1	-1	0	-1	1	-4	57*
COc1ccc(CCNC(=O)Cn2c(=O)n(-c3ccc(F)cc3F)c(=O)c3sccc32)cc1OC	·	4	2	4	-2	32*
CC1(C)CC(NC(=O)C2CCN(S(=O)(=O)c3ccccc3C(F)(F)F)CC2)CC(C)(C)N1	1	-5	-2	-2	-2	-2
CC(C)(C)OC(=O)N1CCC[C@@H]1C(=O)N1CCC[C@@H]1C(=O)NCc1ccccc1	·	·	·	·	-4	·
COc1ccc2c(c1OC)C(=O)OC2C1c2c(cc3c(c2OC)OCO3)CCN1C (centres undefined)	-1	-2	2	5.3*!	-5	-1
CN(c1ccccc1)S(=O)(=O)c1cccc(NC(=O)CCNC(=O)c2ccc(Cl)cc2)c1	-3	-2	-1	165*	-2	-3
COC(=O)C(C(=O)OC)=C(/C=C/N(C)C)N(C)C	7	1	-1	3	-4	46*
COC(=O)c1ccccc1-c1c2ccc(=N)cc-2oc2cc(N)ccc12	109*	+	·	192*	-13	·
Cn1nc(C(F)(F)F)c2cc(C(=O)NC3CC3)sc21	1	-8	0	-2	·	-3
COC(=O)N1C[C@H](OCc2ccccc2)[C@H]2C[C@@H]1c1ccccc1O2	·	·	·	·	-4	·
CCOC(=O)N1CCN(C(=O)C[C@@H]2C[C@@]3(C(=O)OC)CC(C)(C)CC=C3N(Cc3cccc4ccccc34)C2=O)CC1	·	·	·	·	-3	·
COc1ccc(NC(C)=O)cc1NC(C)C(=O)Nc1cccc(S(=O)(=O)N2CCOCC2)c1 (centres undefined)	1	-3	-1	-4	-2	-2
CC(=O)OC1CCC2C3CCc4cc(O)ccc4C3CCC12C (centres undefined)	-2	1	-4	·	-5	0
C[C@H]1[C@@H](c2ccccc2)Oc2c(Cl)cccc2S(=O)(=O)N1C	·	·	·	·	-3	·
SMILES	CAL PDZ FP-1	Keap1 Nrf2 FP	LANA DNA inh	LANA-H2A inh	CaV13 FRET inh	CAL PDZ FP-2
Cc1cccc2cc(-c3nc4ccc(C(=O)O)cc4[nH]3)c(=O)oc12	·	-2	4	4	·	81*
COCCCNCCOc1ccc(C(C)(C)c2ccccc2)cc1	0	0	1	-4	-3	-2
O=C(Nc1ccc(-n2cnnn2)cc1)C1CCCCC1	-2	2	-1	13*	·	-4
O=C(NC1CCCCC1)C(c1ccncc1)N(C(=O)c1csnn1)c1cccc(F)c1 (centres undefined)	-1	-3	-3	3	-6	-2
CCN1C(=O)[C@H]2[C@@H](c3ccc(-c4ccc(OC)cc4)cc3)N3CCCC[C@@]3(C(=O)OC)[C@H]2C1=O	0	-8	1	-2	-4	-1
C[C@H](CO)N1C[C@H](C)[C@H](CN(C)S(=O)(=O)c2ccc3ccccc3c2)OCc2cnnn2CCCC1=O	·	·	·	·	-5	·

Screens from PubChem BioAssay.
